Consider six molecules from ChEMBL document CHEMBL1147665, “Design, synthesis, and biological evaluation of 4-alkyliden-beta lactams: new products with promising antibiotic activity against resistant bacteria” (J Med Chem, 2006).

In brackets after ≈: the same amount, converted by molar mass. Bounds are passed on as bounds.

Assay type in all cases: functional
One assay relates to Enterococcus. Description: Antibacterial activity against Enterococcus spp. The essentials: (§1)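 Broth microdilution MIC per CLSI guidelines in Mueller-Hinton broth: serial 2-fold dilutions, inoculum 5 × 10⁵ CFU/mL in equal volume, 35 °C for 16-20 h. MIC = lowest concentration with no visible turbidity. Recent clinical isolates (43 total, Gram-positive and Gram-negative); values given as MIC ranges, MIC₅₀ and MIC₉₀ per species.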

The next assay has as its system Streptococcus pyogenes. Description: Antibacterial activity against Streptococcus pyogenes. The essentials:
as §1

For assay [1], the system named is Staphylococcus aureus. The assay is described as follows: Antibacterial activity against methicillin-resistant Staphylococcus aureus. The essentials:
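Clinical isolates (3 MRSA in a 43-strain panel). Broth microdilution per CLSI, serial 2-fold dilutions in Mueller-Hinton broth, inoculum 5 × 10⁵ CFU/mL, 35 °C for 16-20 h. MIC = lowest concentration with no visible turbidity; reported as MIC range, MIC₅₀ and MIC₉₀ across isolates.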

Assay [2] has as its system Staphylococcus aureus. The assay is described as follows: Antibacterial activity against methicillin-susceptible Staphylococcus aureus. The essentials: as §1
Assay [3] deals with Staphylococcus epidermidis. The assay is described as follows: Antibacterial activity against Staphylococcus epidermidis. The essentials:
as §1

A further assay concerns Streptococcus pneumoniae. Description: Antibacterial activity against Streptococcus pneumoniae. The essentials:
as §1

In the next assay the test system is Haemophilus influenzae. Description: Antibacterial activity against Haemophilus influenzae. The essentials:
as §1

`O=C(O)/C=C1\NC(=O)[C@@H]1Cl`: the MIC50 was found to be 128 µg/mL (≈ 792 µM) against Enterococcus; 16 µg/mL (≈ 99 µM) in the assay with Streptococcus pyogenes; 128 µg/mL (≈ 792 µM) in the assay on Staphylococcus aureus [1]; 32 µg/mL (≈ 198 µM) in the assay with Staphylococcus aureus [2]; 64 µg/mL (≈ 396 µM) in assay [3]; 128 µg/mL (≈ 792 µM) against Streptococcus pneumoniae. The molecule also registered an MIC50 against Haemophilus influenzae of 64 µg/mL (≈ 396 µM). The MIC90 with Enterococcus was above 128 µg/mL; in the assay on Streptococcus pyogenes, 128 µg/mL (≈ 792 µM); with Staphylococcus aureus [1] it was 128 µg/mL (≈ 792 µM); in the assay on Staphylococcus aureus [2], 64 µg/mL (≈ 396 µM); in assay [3], 64 µg/mL (≈ 396 µM); with Streptococcus pneumoniae, 128 µg/mL (≈ 792 µM). The molecule also had an MIC90 against Haemophilus influenzae of 64 µg/mL (≈ 396 µM).
In the case of `CCOC(=O)/C=C1\NC(=O)[C@@H]1[C@@H](C)OC(=O)c1cc(O)c(O)c(O)c1`, the MIC50 is above 128 µg/mL with Enterococcus; above 128 µg/mL against Streptococcus pyogenes; 128 µg/mL (≈ 364 µM) against Staphylococcus aureus [1]; 128 µg/mL (≈ 364 µM) against Staphylococcus aureus [2]; 16 µg/mL (≈ 45.5 µM) in assay [3]; 128 µg/mL (≈ 364 µM) against Streptococcus pneumoniae. Further, the MIC50 against Haemophilus influenzae was found to be 128 µg/mL (≈ 364 µM). In addition, the MIC90 against Enterococcus is above 128 µg/mL; against Streptococcus pyogenes it was above 128 µg/mL; against Staphylococcus aureus [1], 128 µg/mL (≈ 364 µM); in the assay on Staphylococcus aureus [2], 128 µg/mL (≈ 364 µM); in assay [3], 64 µg/mL (≈ 182 µM); in the assay on Streptococcus pneumoniae it was above 128 µg/mL. In the assay on Haemophilus influenzae, this molecule showed an MIC90 of 128 µg/mL (≈ 364 µM).
`CCOC(=O)/C=C1/NC(=O)[C@@H]1[C@@H](C)O[Si](C)(C)C(C)(C)C`: the MIC50 is above 128 µg/mL against Enterococcus; 128 µg/mL (≈ 408 µM) in the assay on Streptococcus pyogenes; 128 µg/mL (≈ 408 µM) in the assay on Staphylococcus aureus [1]; above 128 µg/mL against Staphylococcus aureus [2]; 128 µg/mL (≈ 408 µM) in assay [3]; 128 µg/mL (≈ 408 µM) against Streptococcus pneumoniae. In addition, in the assay with Haemophilus influenzae, the MIC50 was 128 µg/mL (≈ 408 µM). Further, the MIC90 against Enterococcus is above 128 µg/mL; with Streptococcus pyogenes, 128 µg/mL (≈ 408 µM); in the assay with Staphylococcus aureus [2], above 128 µg/mL; in assay [3], 128 µg/mL (≈ 408 µM); against Streptococcus pneumoniae it was 128 µg/mL (≈ 408 µM); in the assay on Haemophilus influenzae, 128 µg/mL (≈ 408 µM).
On to `CCOC(=O)/C=C1\NC(=O)[C@@H]1Cl`, for which the MIC50 with Enterococcus was above 128 µg/mL; with Streptococcus pyogenes, 128 µg/mL (≈ 675 µM); against Staphylococcus aureus [1] it was 128 µg/mL (≈ 675 µM); against Staphylococcus aureus [2], 32 µg/mL (≈ 169 µM); in assay [3], 16 µg/mL (≈ 84.4 µM); in the assay with Streptococcus pneumoniae it was 128 µg/mL (≈ 675 µM). This molecule gave an MIC50 with Haemophilus influenzae of 32 µg/mL (≈ 169 µM). For the same molecule, the MIC90 in the assay on Enterococcus is above 128 µg/mL; against Streptococcus pyogenes, 128 µg/mL (≈ 675 µM); in the assay with Staphylococcus aureus [1], 128 µg/mL (≈ 675 µM); with Staphylococcus aureus [2] it was 64 µg/mL (≈ 338 µM); in assay [3], 32 µg/mL (≈ 169 µM); against Streptococcus pneumoniae it was 128 µg/mL (≈ 675 µM). The molecule further displayed an MIC90 with Haemophilus influenzae of 32 µg/mL (≈ 169 µM).
Consider `C[C@@H](O)[C@H]1C(=O)N2C(C(=O)O)=C(S[C@@H]3CN[C@H](C(=O)N(C)C)C3)[C@H](C)[C@H]12` [MEROPENEM], for which the MIC50 is 2 µg/mL (≈ 5.22 µM) in the assay on Enterococcus; below 0.06 µg/mL with Streptococcus pyogenes; 32 µg/mL (≈ 83.4 µM) against Staphylococcus aureus [1]; below 0.06 µg/mL against Staphylococcus aureus [2]; below 0.12 µg/mL in assay [3]; below 0.06 µg/mL with Streptococcus pneumoniae. Also, the MIC50 with Haemophilus influenzae is below 0.06 µg/mL. Moreover, the MIC90 in the assay on Enterococcus was above 128 µg/mL; in the assay with Streptococcus pyogenes, below 0.06 µg/mL; against Staphylococcus aureus [1], 32 µg/mL (≈ 83.4 µM); against Staphylococcus aureus [2], below 0.06 µg/mL; in assay [3] it was 64 µg/mL (≈ 167 µM); with Streptococcus pneumoniae, 2 µg/mL (≈ 5.22 µM). In the assay on Haemophilus influenzae, this molecule gave an MIC90 below 0.06 µg/mL.
With `C[C@@H](O)[C@H]1C(=O)N2C(C(=O)O)=C(SCCNC=N)C[C@H]12` [IMIPENEM ANHYDROUS], the MIC50 against Enterococcus was 0.5 µg/mL (≈ 1.67 µM); with Streptococcus pyogenes it was below 0.06 µg/mL; against Staphylococcus aureus [1], 64 µg/mL (≈ 214 µM); against Staphylococcus aureus [2] it was below 0.06 µg/mL; in assay [3], below 0.06 µg/mL; against Streptococcus pneumoniae, 0.12 µg/mL (≈ 0.401 µM). The MIC50 in the assay on Haemophilus influenzae is below 0.06 µg/mL. Also, the MIC90 in the assay with Enterococcus was above 128 µg/mL; against Streptococcus pyogenes it was below 0.06 µg/mL; against Staphylococcus aureus [1] it was 128 µg/mL (≈ 428 µM); in the assay with Staphylococcus aureus [2] it was below 0.06 µg/mL; in assay [3], 1 µg/mL (≈ 3.34 µM); in the assay on Streptococcus pneumoniae it was 1 µg/mL (≈ 3.34 µM). In the assay on Haemophilus influenzae, this molecule had an MIC90 of 0.12 µg/mL (≈ 0.401 µM).
